Laboratory results reported in ChEMBL document CHEMBL3244330, “Structure--activity relationships of n-substituted dopamine and 2-amino-6,7-dihydroxy-1,2,3,4-tetrahydronaphthalene analogues: behavioral effects in lesioned and reserpinized mice” (J Med Chem, 1979).
Active and inactive are the calls of the source. No cut-off for these calls is given here.

Tests used:
Mus musculus [1] = test: Postural effect on caudectomized Swiss albino mouse assessed as latency to onset time of asymmetric postural effect at 91.2 mg/kg, ip; type: functional, organism-based; parameters: dose 91.2 mg/kg
How it was run: (§1)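 Male Swiss albino Hale-Stoner mice with right caudectomy by suction, used if responsive to apomorphine 4 weeks post-lesion. Compound in 0.9% saline given ip, maximum 0.348 mmol/kg. 18 mice per compound in random groups of six, retested after 5–6 day intervals. Onset latency and duration of asymmetric posture recorded; mean ± SE from six animals.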

Mus musculus [2] = test: Postural effect on caudectomized Swiss albino mouse assessed as latency to onset time of asymmetric postural effect at 51.9 mg/kg, ip; type: functional, organism-based; parameters: dose 51.9 mg/kg; how it was run: as §1
Mus musculus [3] = test: Postural effect on caudectomized Swiss albino mouse assessed as latency to onset time of asymmetric postural effect at 120 mg/kg, ip; type: functional, organism-based; parameters: dose 120 mg/kg
How it was run: (§2)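 Male Swiss albino Hale-Stoner mice with a right caudectomy made by suction. A lesion was accepted if the mouse responded to apomorphine 4 weeks after surgery. Compounds were dissolved in 0.9% saline and injected ip at random into groups of six, with a maximum dose of 0.348 mmol/kg. 18 mice were used per compound, and mice were retested after 5–6 day intervals. Onset and duration of the asymmetric posture are reported as mean ± SE from six animals.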

Mus musculus [4] = test: Reversal of reserpine-induced catalepsy in ip dosed Swiss albino (CD1) mouse; type: functional
How it was run: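 Male Swiss albino CD1 mice, 5 weeks old, got reserpine 5 mg/kg ip, then α-MTM 250 mg/kg ip 17 h later, then the test drug ip 4 h after that. Catalepsy was scored by the rubber-stopper test (time to step off the stopper). At least four doses were used, with ≥8 mice per dose. ED50 was taken from a log-probit plot of percent responders against dose.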

Mus musculus [5] = test: Postural effect on caudectomized Swiss albino mouse assessed as latency to onset time of asymmetric postural effect at 60.8 mg/kg, ip; type: functional; conditions: route intraperitoneal; how it was run: as §1
Mus musculus [6] = test: Postural effect on caudectomized Swiss albino mouse assessed as time duration of asymmetric posture at 30.4 mg/kg, ip; type: functional; conditions: route intraperitoneal; how it was run: as §1
Mus musculus [7] = test: Postural effect on caudectomized Swiss albino mouse assessed as time duration of asymmetric posture at 60.8 mg/kg, ip; type: functional; conditions: route intraperitoneal; how it was run: as §1
Mus musculus [8] = test: Postural effect on caudectomized Swiss albino mouse assessed as latency to onset time of asymmetric postural effect at 30.4 mg/kg, ip; type: functional; conditions: route intraperitoneal; how it was run: as §1
Mus musculus [9] = test: Postural effect on caudectomized Swiss albino mouse assessed as time duration of asymmetric posture at 59.8 mg/kg, ip; type: functional; conditions: route intraperitoneal
How it was run: (§3)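 Male Swiss albino Hale-Stoner mice given a right caudectomy by suction. The lesion counted as successful if the mice reacted to apomorphine 4 weeks later. Drug was given ip in 0.9% saline, up to 0.348 mmol/kg, to randomised groups of six, with 5-6 days before reuse. Onset and duration of asymmetric posture are reported as mean ± SE from six animals.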

Mus musculus [10] = test: Postural effect on caudectomized Swiss albino mouse assessed as latency to onset time of asymmetric postural effect at 59.8 mg/kg, ip; type: functional; conditions: route intraperitoneal; how it was run: as §2
Mus musculus [11] = test: Postural effect on caudectomized Swiss albino mouse assessed as time duration of asymmetric posture at 29.9 mg/kg, ip; type: functional; conditions: route intraperitoneal; how it was run: as §2
Mus musculus [12] = test: Postural effect on caudectomized Swiss albino mouse assessed as latency to onset time of asymmetric postural effect at 29.9 mg/kg, ip; type: functional; conditions: route intraperitoneal; how it was run: as §2
Mus musculus [13] = test: Postural effect on caudectomized Swiss albino mouse assessed as time duration of asymmetric posture at 25 mg/kg, ip; type: functional; conditions: route intraperitoneal; how it was run: as §2
Mus musculus [14] = test: Postural effect on caudectomized Swiss albino mouse assessed as time duration of asymmetric posture at 50 mg/kg, ip; type: functional; conditions: route intraperitoneal; how it was run: as §3
Mus musculus [15] = test: Postural effect on caudectomized Swiss albino mouse assessed as latency to onset time of asymmetric postural effect at 50 mg/kg, ip; type: functional; conditions: route intraperitoneal; how it was run: as §2
Mus musculus [16] = test: Postural effect on caudectomized Swiss albino mouse assessed as latency to onset time of asymmetric postural effect at 25 mg/kg, ip; type: functional; conditions: route intraperitoneal; how it was run: as §2
Mus musculus [17] = test: Postural effect on caudectomized Swiss albino mouse assessed as time duration of asymmetric posture at 71.4 mg/kg, ip; type: functional; conditions: route intraperitoneal; how it was run: as §3
Mus musculus [18] = test: Postural effect on caudectomized Swiss albino mouse assessed as time duration of asymmetric posture at 23.8 mg/kg, ip; type: functional; conditions: route intraperitoneal; how it was run: as §2
Mus musculus [19] = test: Postural effect on caudectomized Swiss albino mouse assessed as latency to onset time of asymmetric postural effect at 47.6 mg/kg, ip; type: functional; conditions: route intraperitoneal; how it was run: as §2
Mus musculus [20] = test: Postural effect on caudectomized Swiss albino mouse assessed as latency to onset time of asymmetric postural effect at 71.4 mg/kg, ip; type: functional; conditions: route intraperitoneal; how it was run: as §2
Mus musculus [21] = test: Postural effect on caudectomized Swiss albino mouse assessed as time duration of asymmetric posture at 47.6 mg/kg, ip; type: functional; conditions: route intraperitoneal; how it was run: as §2
Mus musculus [22] = test: Postural effect on caudectomized Swiss albino mouse assessed as latency to onset time of asymmetric postural effect at 23.8 mg/kg, ip; type: functional; conditions: route intraperitoneal; how it was run: as §2
Mus musculus [23] = test: Postural effect on caudectomized Swiss albino mouse assessed as latency to onset time of asymmetric postural effect at 1 mg/kg, ip; type: functional; conditions: route intraperitoneal; how it was run: as §2
Mus musculus [24] = test: Postural effect on caudectomized Swiss albino mouse assessed as time duration of asymmetric posture at 1 mg/kg, ip; type: functional; conditions: route intraperitoneal; how it was run: as §2
Mus musculus [25] = test: Postural effect on caudectomized Swiss albino mouse assessed as time duration of asymmetric posture at 96.9 mg/kg, ip; type: functional; conditions: route intraperitoneal; how it was run: as §3
Mus musculus [26] = test: Postural effect on caudectomized Swiss albino mouse assessed as latency to onset time of asymmetric postural effect at 64.6 mg/kg, ip; type: functional; conditions: route intraperitoneal; how it was run: as §2
Mus musculus [27] = test: Postural effect on caudectomized Swiss albino mouse assessed as time duration of asymmetric posture at 32.3 mg/kg, ip; type: functional; conditions: route intraperitoneal; how it was run: as §2
Mus musculus [28] = test: Postural effect on caudectomized Swiss albino mouse assessed as time duration of asymmetric posture at 64.6 mg/kg, ip; type: functional; conditions: route intraperitoneal; how it was run: as §3
Mus musculus [29] = test: Postural effect on caudectomized Swiss albino mouse assessed as latency to onset time of asymmetric postural effect at 96.9 mg/kg, ip; type: functional; conditions: route intraperitoneal; how it was run: as §2
Mus musculus [30] = test: Postural effect on caudectomized Swiss albino mouse assessed as latency to onset time of asymmetric postural effect at 32.3 mg/kg, ip; type: functional; conditions: route intraperitoneal; how it was run: as §2
Mus musculus [31] = test: Postural effect on caudectomized Swiss albino mouse assessed as latency to onset time of asymmetric postural effect at 67.8 mg/kg, ip; type: functional; conditions: route intraperitoneal; how it was run: as §2
Mus musculus [32] = test: Postural effect on caudectomized Swiss albino mouse assessed as time duration of asymmetric posture at 22.6 mg/kg, ip; type: functional; conditions: route intraperitoneal; how it was run: as §2
Mus musculus [33] = test: Postural effect on caudectomized Swiss albino mouse assessed as latency to onset time of asymmetric postural effect at 22.6 mg/kg, ip; type: functional; conditions: route intraperitoneal; how it was run: as §2
Mus musculus [34] = test: Postural effect on caudectomized Swiss albino mouse assessed as latency to onset time of asymmetric postural effect at 45.2 mg/kg, ip; type: functional; conditions: route intraperitoneal; how it was run: as §2
Mus musculus [35] = test: Postural effect on caudectomized Swiss albino mouse assessed as time duration of asymmetric posture at 67.8 mg/kg, ip; type: functional; conditions: route intraperitoneal; how it was run: as §3
Mus musculus [36] = test: Postural effect on caudectomized Swiss albino mouse assessed as time duration of asymmetric posture at 45.2 mg/kg, ip; type: functional; conditions: route intraperitoneal; how it was run: as §2
Mus musculus [37] = test: Postural effect on caudectomized Swiss albino mouse assessed as latency to onset time of asymmetric postural effect at 68.4 mg/kg, ip; type: functional; conditions: route intraperitoneal; how it was run: as §2
Mus musculus [38] = test: Postural effect on caudectomized Swiss albino mouse assessed as time duration of asymmetric posture at 34.2 mg/kg, ip; type: functional; conditions: route intraperitoneal; how it was run: as §2
Mus musculus [39] = test: Postural effect on caudectomized Swiss albino mouse assessed as time duration of asymmetric posture at 68.4 mg/kg, ip; type: functional; conditions: route intraperitoneal; how it was run: as §3
Mus musculus [40] = test: Postural effect on caudectomized Swiss albino mouse assessed as latency to onset time of asymmetric postural effect at 34.2 mg/kg, ip; type: functional; conditions: route intraperitoneal; how it was run: as §2
Mus musculus [41] = test: Postural effect on caudectomized Swiss albino mouse assessed as latency to onset time of asymmetric postural effect at 104.8 mg/kg, ip; type: functional, organism-based; parameters: dose 104.8 mg/kg; how it was run: as §2
Mus musculus [42] = test: Postural effect on caudectomized Swiss albino mouse assessed as latency to onset time of asymmetric postural effect at 100.5 mg/kg, ip; type: functional, organism-based; parameters: dose 100.5 mg/kg; how it was run: as §2

CCCCN(CCc1ccccc1)CCc1ccc(O)c(O)c1
Activity (Mus musculus [1]): inactive

Oc1ccc(CCN(CCc2ccccc2)CCc2ccccc2)cc1O
Activity (Mus musculus [2]): inactive

CCCN(C)CCc1ccc(O)c(O)c1.Cl
Activity (Mus musculus [3]): Active | ED50 (Mus musculus [4]): 55 mg/kg

CCCN(CCCc1ccccc1)CCc1ccc(O)c(O)c1.Cl
Time (Mus musculus [5]): 5.8 min | Time (Mus musculus [6]): 6.4 min | Time (Mus musculus [7]): 18.2 min | Time (Mus musculus [8]): 7.6 min | ED50 (Mus musculus [4]): 9 mg/kg

Br.CCCN(CCC)C1CCc2cc(O)c(O)cc2C1 (stereo not given)
Time (Mus musculus [9]): 31.5 min | Time (Mus musculus [10]): 2 min | Time (Mus musculus [11]): 17 min | Time (Mus musculus [12]): 2.8 min | ED50 (Mus musculus [4]): 1.6 mg/kg

CCCCN(CCC)CCc1ccc(O)c(O)c1.Cl
Time (Mus musculus [13]): 6.4 min | Time (Mus musculus [14]): 25.8 min | Time (Mus musculus [15]): 3.7 min | Time (Mus musculus [16]): 3.7 min | ED50 (Mus musculus [4]): 8.6 mg/kg

CCCN(CCC)CCc1ccc(O)c(O)c1.Cl
Time (Mus musculus [17]): 21.9 min | Time (Mus musculus [18]): 6.2 min | Time (Mus musculus [19]): 3.7 min | Time (Mus musculus [20]): 3.1 min | Time (Mus musculus [21]): 13.9 min | Time (Mus musculus [22]): 1.8 min | ED50 (Mus musculus [4]): 16 mg/kg

CN1CCc2cccc3c2[C@H]1Cc1ccc(O)c(O)c1-3.CN1CCc2cccc3c2[C@H]1Cc1ccc(O)c(O)c1-3.Cl.Cl.O [APOMORPHINE HYDROCHLORIDE]
Time (Mus musculus [23]): 4.6 min | Time (Mus musculus [24]): 12.8 min | ED50 (Mus musculus [4]): 0.11 mg/kg

Br.CCCCN(CCCC)C1CCc2cc(O)c(O)cc2C1 (stereo not given)
Time (Mus musculus [25]): 13.7 min | Time (Mus musculus [26]): 5.3 min | Time (Mus musculus [27]): 1.6 min | Time (Mus musculus [28]): 8.8 min | Time (Mus musculus [29]): 4.1 min | ED50 (Mus musculus [4]): 44 mg/kg | Time (Mus musculus [30]): 1 min

CCCCN(C)CCc1ccc(O)c(O)c1.Cl
Time (Mus musculus [31]): 3.1 min | Time (Mus musculus [32]): 3.7 min | Time (Mus musculus [33]): 0.4 min | Time (Mus musculus [34]): 1.3 min | Time (Mus musculus [35]): 2.2 min | Time (Mus musculus [36]): 2.3 min | ED50 (Mus musculus [4]): 61 mg/kg

CCCCCN(CCC)CCc1ccc(O)c(O)c1.Cl
Time (Mus musculus [37]): 4.2 min | Time (Mus musculus [38]): 17.4 min | Time (Mus musculus [39]): 20.6 min | Time (Mus musculus [40]): 3.7 min | ED50 (Mus musculus [4]): 8.7 mg/kg

CCCCN(CCCC)CCc1ccc(O)c(O)c1
Activity (Mus musculus [41]): inactive

CCCCCN(CCCC)CCc1ccc(O)c(O)c1
Activity (Mus musculus [42]): inactive
